ChEMBL document CHEMBL4680061, “Unveiling the active isomer of cycloalanopine, a cyclic opine from Lactobacillus rhamnosus LS8, through synthesis and analog production” (2020)
Values after ≈ are worked out from the molar mass of the structure shown. Active and inactive are the calls of the source. The rule behind the calls is not given here.

Key:
[1] = test system: Listeria monocytogenes; test: Antibacterial activity against Listeria monocytogenes ATCC 15313 assessed as bacterial growth inhibition at 250 mg/ml after overnight incubation by spot-on-lawn assay; type: functional, organism-based
In short: (§1)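 Lawns were prepared in All Purpose Tween medium at 25 °C: overnight cultures went into 5 mL soft agar (0.75%) poured onto 1.5% agar plates. Aqueous or DMSO solutions were two-fold serially diluted, and 10 µL aliquots were spotted and dried. Plates were incubated overnight at 25 °C. Inhibition was read at the spot locations, and MIC was based on triplicates.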

[2] = test system: Enterococcus faecalis; test: Antibacterial activity against Enterococcus faecalis ATCC 7080 assessed as bacterial growth inhibition at 250 mg/ml after overnight incubation by spot-on-lawn assay; type: functional, organism-based; in short: as §1
[3] = test system: Staphylococcus aureus; test: Antibacterial activity against Staphylococcus aureus ATCC 25923 assessed as bacterial growth inhibition at 250 mg/ml after overnight incubation by spot-on-lawn assay; type: functional, organism-based
In short: (§2)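 Tryptic Soy Broth at 25 °C was used for culture and for the 0.75% soft-agar overlay, which was seeded from overnight cultures and poured onto 1.5% agar. Two-fold dilution series in MQ-H2O or DMSO were spotted (10 µL), dried, and incubated overnight at 25 °C. Growth inhibition at each spot was recorded, and MIC was derived from triplicate assays.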

[4] = test system: Escherichia coli; test: Antibacterial activity against Escherichia coli ATCC 25922 assessed as bacterial growth inhibition at 250 mg/ml after overnight incubation by spot-on-lawn assay; type: functional, organism-based
In short: (§3)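 Overnight cultures were grown in Luria broth at 37 °C and used to seed 5 mL soft agar (0.75%) in the same medium, poured over 1.5% hard agar. Compounds in MQ-H2O or DMSO were two-fold serially diluted from stock, and 10 µL of each was spotted. After drying, plates were incubated overnight at 37 °C. Growth inhibition at each spot was scored, and MIC was taken from triplicates.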

[5] = test system: Pseudomonas aeruginosa; test: Antibacterial activity against Pseudomonas aeruginosa ATCC 14207 assessed as bacterial growth inhibition at 250 mg/ml after overnight incubation by spot-on-lawn assay; type: functional, organism-based; in short: as §3
[6] = test system: Salmonella typhimurium; test: Antibacterial activity against Salmonella typhimurium ATCC 13311 assessed as bacterial growth inhibition at 250 mg/ml after overnight incubation by spot-on-lawn assay; type: functional, organism-based; conditions: Salmonella enterica subsp. enterica serovar Typhimurium; in short: as §3
[7] = test system: Acinetobacter baumannii; test: Antibacterial activity against Acinetobacter baumannii ATCC 19606 assessed as bacterial growth inhibition at 250 mg/ml after overnight incubation by spot-on-lawn assay; type: functional, organism-based; conditions: ATCC 19606 = CIP 70.34 = JCM 6841; in short: as §3
[8] = test system: Listeria monocytogenes; test: Antibacterial activity against Listeria monocytogenes ATCC 15313 assessed as bacterial growth inhibition after overnight incubation by spot-on-lawn assay; type: functional; in short: as §1
[9] = test system: Acinetobacter baumannii; test: Antibacterial activity against Acinetobacter baumannii ATCC 19606 assessed as bacterial growth inhibition after overnight incubation by spot-on-lawn assay; type: functional; conditions: ATCC 19606 = CIP 70.34 = JCM 6841; in short: as §3
[10] = test system: Escherichia coli; test: Antibacterial activity against Escherichia coli ATCC 25922 assessed as bacterial growth inhibition after overnight incubation by spot-on-lawn assay; type: functional; in short: as §3
[11] = test system: Enterococcus faecalis; test: Antibacterial activity against Enterococcus faecalis ATCC 7080 assessed as bacterial growth inhibition after overnight incubation by spot-on-lawn assay; type: functional; in short: as §1
[12] = test system: Staphylococcus aureus; test: Antibacterial activity against Staphylococcus aureus ATCC 25923 assessed as bacterial growth inhibition after overnight incubation by spot-on-lawn assay; type: functional; in short: as §2
[13] = test system: Salmonella typhimurium; test: Antibacterial activity against Salmonella typhimurium ATCC 13311 assessed as bacterial growth inhibition after overnight incubation by spot-on-lawn assay; type: functional, Salmonella enterica subsp. enterica serovar Typhimurium; conditions: Salmonella enterica; in short: as §3
[14] = test system: Pseudomonas aeruginosa; test: Antibacterial activity against Pseudomonas aeruginosa ATCC 14207 assessed as bacterial growth inhibition after overnight incubation by spot-on-lawn assay; type: functional; in short: as §3

SMILES	MIC [8] [mg/mL]	MIC [9] [mg/mL]	MIC [10] [mg/mL]	MIC [11] [mg/mL]	MIC [12] [mg/mL]	MIC [13] [mg/mL]	MIC [14] [mg/mL]	Activity [1]	Activity [2]	Activity [3]	Activity [4]	Activity [5]	Activity [6]	Activity [7]
C[C@H]1N[C@H](C)C(=O)NNC1=O	–	–	–	–	–	–	–	inactive	inactive	inactive	inactive	inactive	inactive	inactive
C[C@@H]1N[C@@H](C)C(=O)NNC1=O	–	–	–	–	–	–	–	inactive	inactive	inactive	inactive	inactive	inactive	inactive
C[C@@H]1N[C@H](C)C(=O)NNC1=O	26 (≈ 165 mM)	–	3.2 (≈ 20.4 mM)	26 (≈ 165 mM)	26 (≈ 165 mM)	26 (≈ 165 mM)	52 (≈ 331 mM)	–	–	–	–	–	–	–

Continued by falling MIC [8], values first:

MIC [8] [mg/mL]	MIC [9] [mg/mL]	MIC [10] [mg/mL]	MIC [11] [mg/mL]	MIC [12] [mg/mL]	MIC [13] [mg/mL]	MIC [14] [mg/mL]	SMILES	Activity [1]	Activity [2]	Activity [3]	Activity [4]	Activity [5]	Activity [6]	Activity [7]
38 (≈ 265 mM)	19 (≈ 133 mM)	2.3 (≈ 16.1 mM)	–	75 (≈ 524 mM)	19 (≈ 133 mM)	38 (≈ 265 mM)	C[C@@H]1NCC(=O)NNC1=O	–	–	–	–	–	–	–
16 (≈ 74.7 mM)	62 (≈ 289 mM)	31 (≈ 145 mM)	16 (≈ 74.7 mM)	62 (≈ 289 mM)	62 (≈ 289 mM)	–	C[C@H]1N[C@H](CCCCN)C(=O)NNC1=O	–	–	–	–	–	–	–
7.8 (≈ 36.4 mM)	0.98 (≈ 4.57 mM)	0.49 (≈ 2.29 mM)	62 (≈ 289 mM)	31 (≈ 145 mM)	3.9 (≈ 18.2 mM)	62 (≈ 289 mM)	C[C@H]1N[C@@H](CCCCN)C(=O)NNC1=O	–	–	–	–	–	–	–
2 (≈ 14 mM)	0.12 (≈ 0.838 mM)	0.06 (≈ 0.419 mM)	2 (≈ 14 mM)	2 (≈ 14 mM)	0.98 (≈ 6.85 mM)	3.9 (≈ 27.2 mM)	C[C@H]1NCC(=O)NNC1=O	–	–	–	–	–	–	–
